Measurements from ChEMBL document CHEMBL3351969, “Chalcone based azacarboline analogues as novel antitubulin agents: design, synthesis, biological evaluation and molecular modelling studies” (Eur J Med Chem, 2014).
Counter-ions that a name gives are not always drawn. Calls of active or inactive are those of the source. No cut-off for these calls is given here.

Legend:
THP-1 [1] = assay: Cytotoxicity against human THP1 cells assessed as growth inhibition at 50 uM after 48 hrs by sulforhodamine B assay; assay type: functional; conditions: THP-1, 48 h, read-out: GI
Method in brief: (§1)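 Single-point SRB screen at 50 µM. Cells were seeded and grown 24 h at 37°C in a CO2 incubator, then exposed to compound in complete medium for 48 h. Cells were fixed with 50% TCA for 1 h at 4°C, water-washed, and stained with 0.4% SRB in 1% acetic acid for 30 min. After 1% TCA washes, dye was dissolved in Tris-HCl (0.01 M, pH 10.4) and OD read at 540 nm.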

COLO 205 [2] = assay: Cytotoxicity against human COLO205 cells assessed as growth inhibition at 50 uM after 48 hrs by sulforhodamine B assay; assay type: functional; conditions: COLO 205, 48 h, read-out: GI; method in brief: as §1
[3] = Cytotoxicity against human HCT116 cells assessed as growth inhibition at 50 uM after 48 hrs by sulforhodamine B assay; assay type: functional; conditions: HCT-116, 48 h, read-out: GI; method in brief: as §1
A549 [4] = assay: Cytotoxicity against human A549 cells assessed as growth inhibition at 50 uM after 48 hrs by sulforhodamine B assay; assay type: functional; conditions: for inhibition of growth at 50 µM: A549, 48 h, read-out: GI; method in brief: as §1
Tubulin = assay: Inhibition of tubulin (unknown origin) polymerization after 1 hr by spectrophotometry; assay type: protein-complex assay, Homo sapiens
Method in brief: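 Kit tubulin (10 mg in 1 mL general tubulin buffer plus 10 µL of 100 mM GTP) was held at 4°C. Compounds came from a 100 µM DMSO stock diluted to 50, 25 and 10 µM (pre-assay dilutions). Compound was pre-warmed in plate wells 2 min at 37°C before adding tubulin diluted in polymerization buffer (general buffer, glycerol buffer, GTP).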

THP-1 [5] = assay: Cytotoxicity against human THP1 cells assessed as growth inhibition after 48 hrs by sulforhodamine B assay; assay type: functional, cell-based; conditions: THP-1, 48 h
Method in brief: (§2)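 SRB growth assay with compound dilutions over several concentrations. Cells were pre-grown 24 h at 37°C in a CO2 incubator, then exposed for 48 h. Cells were fixed with 50% TCA (1 h, 4°C) and stained with 0.4% SRB in 1% acetic acid for 30 min. Bound dye was solubilised in 0.01 M Tris-HCl (pH 10.4) and read at 540 nm. Percent inhibition versus untreated (blank-subtracted) was used to calculate IC50.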

COLO 205 [6] = assay: Cytotoxicity against human COLO205 cells assessed as growth inhibition after 48 hrs by sulforhodamine B assay; assay type: functional, cell-based; conditions: COLO 205, 48 h; method in brief: as §2
[7] = Cytotoxicity against human HCT116 cells assessed as growth inhibition after 48 hrs by sulforhodamine B assay; assay type: functional, cell-based; conditions: HCT-116, 48 h; method in brief: as §2
THP-1 [8] = assay: Disruption of microtubule organization in human THP1 cells at 1 uM after 48 hrs by immunofluorescence technique; assay type: cell-based
A549 [9] = assay: Cytotoxicity against human A549 cells assessed as growth inhibition at 1 uM after 48 hrs by sulforhodamine B assay; assay type: functional; conditions: A549, 48 h, read-out: GI
THP-1 [10] = assay: Disruption of microtubule organization in human THP1 cells at 5 uM after 48 hrs by immunofluorescence technique; assay type: cell-based
Method in brief: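 THP-1 cells were exposed to 1 µM paclitaxel or 5 µM test agent for 48 h, alongside untreated controls. Microtubules and unassembled tubulin were immunostained (green) and DNA was stained with DAPI. Microtubule organisation was examined by confocal microscopy.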

THP-1 [11] = assay: Cytotoxicity against human THP1 cells assessed as growth inhibition at 1 uM after 48 hrs by sulforhodamine B assay; assay type: functional; conditions: THP-1, 48 h, read-out: GI
COLO 205 [12] = assay: Cytotoxicity against human COLO205 cells assessed as growth inhibition at 1 uM after 48 hrs by sulforhodamine B assay; assay type: functional; conditions: COLO 205, 48 h, read-out: GI
[13] = Cytotoxicity against human HCT116 cells assessed as growth inhibition at 1 uM after 48 hrs by sulforhodamine B assay; assay type: functional; conditions: HCT-116, 48 h, read-out: GI

| IC50 (Tubulin) [µM] | SMILES | inhibition of growth at 50 µM (THP-1 [1]) [%] | inhibition of growth at 50 µM (COLO 205 [2]) [%] | inhibition of growth at 50 µM [3] [%] | growth inhibition (GI) (A549 [4]) | IC50 (THP-1 [5]) [µM] | IC50 (COLO 205 [6]) [µM] | IC50 [7] [µM] | Activity (THP-1 [8]) | inhibition of growth at 1 µM (A549 [9]) [%] | inhibition of growth at 50 µM (A549 [4]) [%] | Activity (THP-1 [10]) | inhibition of growth at 1 µM (THP-1 [11]) [%] | inhibition of growth at 1 µM (COLO 205 [12]) [%] | inhibition of growth at 1 µM [13] [%] |
| --- | --- | --- | --- | --- | --- | --- | --- | --- | --- | --- | --- | --- | --- | --- | --- |
| 8.91 | CC(=O)n1c2ccccc2c2cc(-c3ccc4ccccc4c3)nnc21 | 89 | 82 | 81 | inactive | 2.41 | 5.76 | 4.44 |  |  |  |  |  |  |  |
|  | CC(=O)O[C@H]1C(=O)[C@@]2(C)[C@H]([C@H](OC(=O)c3ccccc3)[C@]3(O)C[C@H](OC(=O)[C@H](O)[C@@H](NC(=O)c4ccccc4)c4ccccc4)C(C)=C1C3(C)C)[C@]1(OC(C)=O)CO[C@@H]1C[C@@H]2O [PACLITAXEL] |  |  |  |  |  |  |  | Active | 70 |  |  |  |  |  |
| 8.97 | CC(=O)n1c2ccccc2c2cc(-c3cccc4ccccc34)nnc21 | 89 | 83 | 80 | inactive | 2.39 | 5.74 | 4.36 |  |  |  |  |  |  |  |
|  | CC(=O)n1c2ccccc2c2cc(-c3ccccc3)nnc21 | 71 | 64 | 66 |  | 5.75 | 8.11 | 7.77 |  |  | 10 |  |  |  |  |
|  | COc1ccc(-c2cc3c4c(Cl)cccc4n(C(C)=O)c3nn2)cc1 | 60 | 39 | 36 |  | 14.9 | 18.2 | 16.9 |  |  | 14 |  |  |  |  |
| 2.41 | COc1cc(-c2cc3c4ccccc4n(C(C)=O)c3nn2)cc(OC)c1OC | 99 | 89 | 86 |  | 1.13 | 4.15 | 2.89 |  |  | 20 | Active |  |  |  |
| 4.92 | COc1ccc(-c2cc3c4ccccc4n(C(C)=O)c3nn2)cc1OC | 90 | 82 | 80 |  | 2.33 | 5.69 | 4.4 |  |  | 12 |  |  |  |  |
|  | CC(=O)n1c2ccccc2c2cc(-c3ccc[nH]3)nnc21 | 78 | 68 | 72 |  | 4.28 | 7.23 | 6.14 |  |  | 12 |  |  |  |  |
|  | COc1cccc2c1C(=O)c1c(O)c3c(c(O)c1C2=O)C[C@@](O)(C(=O)CO)C[C@@H]3O[C@H]1C[C@H](N)[C@H](O)[C@H](C)O1 [DOXORUBICIN HYDROCHLORIDE] |  |  |  |  |  |  |  |  |  |  |  | 71 | 72 | 66 |
